The record followed here is ChEMBL document CHEMBL3098043, “New insights into molecular recognition of 1,1-bisphosphonic acids by farnesyl diphosphate synthase” (Bioorg Med Chem, 2014).

Data set [1] in a line: Cytotoxicity against hTerT cells. In kind it is cell-based. The note with it: human. Summed up: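 Toxicity toward hTerT host cells was judged by visual inspection during the tachyzoite growth assay. Cells were in DMEM-HG with 1% FBS at 37 °C, 5% CO2.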
The subject of data set [2] is Toxoplasma gondii. Briefly: Antimicrobial activity against Toxoplasma gondii tachyzoites expressing red fluorescence protein infected in hTerT cells measured daily by fluorescence assay. In kind it is functional. The note with it: read-out: ED50 (the source's name). Summed up: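 Tachyzoites expressing red fluorescent protein, maintained in hTerT cells in DMEM-HG with 1% FBS, 2 mM glutamine, 1 mM pyruvate, 37 °C, 5% CO2. Confluent hTerT monolayers infected with 10^4 filtered, needle-passed tachyzoites/well. Drugs serially diluted in the same medium. Fluorescence read daily from the bottom (ex 510, em 540 nm).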

Data set [3] concerns Vero. Briefly: Cytotoxicity against african green monkey Vero cells at 25 uM. The note with it: chlorocebus sabaeus. In kind it is cell-based. Summed up: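 Host-cell toxicity toward irradiated, T. cruzi-infected Vero cells was judged by visual inspection during the amastigote assay. Drugs went up to 25 μM in RPMI with 10% FBS at 35 °C, 7% CO2, over 3 days.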
Data set [4] deals with Trypanosoma cruzi. Briefly: Antimicrobial activity against Trypanosoma cruzi CL amastigotes infected in african green monkey Vero cells measured on day 3 by fluorescence assay. In kind it is functional. The note with it: 72 h, read-out: ED50 (the source's name). Summed up: (§1)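 Vero cells were gamma-irradiated (2,000 Rads), seeded at 3.4×10^4/well in RPMI with 10% FBS, and incubated overnight at 35 °C, 7% CO2. […] Compounds were given in serial dilutions (1.56–25 μM), each in quadruplicate, with benznidazole (0.39–6.25 μM) as reference. Fluorescence was read on day 3 post-infection, and IC50 was obtained by non-linear regression.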

A short description of data set [5]: […]. On the set-up: species or system Trypanosoma cruzi.
In data set [6] the target is T1, Farnesyl diphosphate synthase (Toxoplasma gondii, UniProt Q197X6).
T1 sequence (Q197X6 whole entry): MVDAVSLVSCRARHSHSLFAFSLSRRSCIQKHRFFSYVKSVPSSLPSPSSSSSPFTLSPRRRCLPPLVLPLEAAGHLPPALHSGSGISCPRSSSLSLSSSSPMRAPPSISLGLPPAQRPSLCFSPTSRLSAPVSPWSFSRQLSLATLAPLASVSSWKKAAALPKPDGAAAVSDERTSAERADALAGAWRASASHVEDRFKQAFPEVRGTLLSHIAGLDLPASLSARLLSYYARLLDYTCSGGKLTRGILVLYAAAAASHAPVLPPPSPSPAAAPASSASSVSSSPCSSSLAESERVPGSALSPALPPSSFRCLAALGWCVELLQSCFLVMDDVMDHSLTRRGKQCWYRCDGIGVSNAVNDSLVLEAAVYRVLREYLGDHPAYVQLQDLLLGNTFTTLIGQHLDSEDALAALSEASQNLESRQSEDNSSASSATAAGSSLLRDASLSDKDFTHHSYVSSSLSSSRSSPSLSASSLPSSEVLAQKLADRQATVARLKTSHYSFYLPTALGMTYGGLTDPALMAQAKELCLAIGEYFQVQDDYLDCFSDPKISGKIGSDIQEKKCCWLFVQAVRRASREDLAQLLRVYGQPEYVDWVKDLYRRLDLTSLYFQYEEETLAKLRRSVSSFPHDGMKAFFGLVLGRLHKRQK
Briefly: Inhibition of Toxoplasma gondii FPPS.

Data set [7] deals with Trypanosoma cruzi. Briefly: Antimicrobial activity against Trypanosoma cruzi. In kind it is functional. The note with it: read-out: ED50 (the source's name).
The test system of data set [8] is Trypanosoma cruzi. Briefly: Antimicrobial activity against Trypanosoma cruzi amastigotes. In kind it is functional. The note with it: read-out: ED50 (the source's name). Summed up: as §1
In data set [9] the test system is Trypanosoma cruzi. Briefly: Ratio of compound activity to WC-9 activity for Trypanosoma cruzi amastigotes. In kind it is functional.
Data set [10] deals with Vero. Briefly: Cytotoxicity against african green monkey Vero cells at 10 uM. The note with it: chlorocebus sabaeus. In kind it is cell-based.
Data set [11] relates to Trypanosoma cruzi. Briefly: Antimicrobial activity against Trypanosoma cruzi CL amastigotes infected in african green monkey Vero cells at 10 uM measured on day 3 by fluorescence assay. In kind it is functional. The note with it: 72 h. Summed up:
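Vero host cells, gamma-irradiated (2,000 Rads), seeded at 3.4×10^4/well in RPMI with 10% FBS and incubated overnight at 35 °C, 7% CO2. […] Compounds were added in RPMI, in quadruplicate, with no-parasite background and no-drug controls. Fluorescence was read at day 3 post-infection.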

Data set [12] has as its system Toxoplasma gondii. Briefly: Antimicrobial activity against Toxoplasma gondii tachyzoites expressing red fluorescence protein infected in hTerT cells at 10 uM measured daily by fluorescence assay. In kind it is functional.

Molecules are shown by their SMILES. pEC50, pIC50: −log10 of the molar value.

Broadly, the pIC50 is −log10 of the IC50, conventionally taken in molar units. Regarding `CCCCCCNCC(O)(P(=O)(O)O)P(=O)(O)O`, the Activity entry (in [1]; in the data set on Vero [3]) was “Non-toxic” throughout. Further, the values for the pEC50 in the data set on Toxoplasma gondii [2] and in the data set on Trypanosoma cruzi [4] were 5.33 and under 4.70, respectively. The pIC50 in [5] was under 5.00; in data set [6], 7.29.
Regarding `CCCCCNCC(O)(P(=O)(O)O)P(=O)(O)O`, the Activity result (in data set [1]; in the data set with Vero [3]) was “Non-toxic” throughout. Also, the results for the pEC50 with Toxoplasma gondii [2] and with Trypanosoma cruzi [4] were under 5.00 and under 4.70, respectively. The pIC50 was under 5.00 in [5] and 7.17 in [6].
For `CCCCCCCCCCCCNCC(P(=O)(O)O)P(=O)(O)O`, the pEC50 in the data set on Trypanosoma cruzi [7] was 6.17.
In the case of `CCCCCCCCC(F)(P(=O)(O)O)P(=O)(O)O`, in [6], the pIC50 was 7.46.
Turning to `O=C(Cn1ccnc1[N+](=O)[O-])NCc1ccccc1` [BENZNIDAZOLE], the pEC50 is 5.84 in the data set on Trypanosoma cruzi [4] and 5.56 in the data set with Trypanosoma cruzi [7].
Consider `CCCCCCCNCC(O)(P(=O)(O)O)P(=O)(O)O`, for which the Activity entry (in data set [1]; with Vero [3]) was “Non-toxic” in each case. In addition, the pEC50 in the data set with Toxoplasma gondii [2] was at most 5.00; in the data set on Trypanosoma cruzi [4], under 4.70. In addition, the pIC50 in data set [5] was under 5.00.
Consider `CCCCCCNCC(P(=O)(O)O)P(=O)(O)O`, for which the pEC50 in the data set with Trypanosoma cruzi [8] is 6.08. Moreover, the Ratio with Trypanosoma cruzi [9] was found to be 15.
A word on the inhibition: it is the percentage by which the read-out fell short of the control. As to `CCCCCCCCNCC(O)(P(=O)(O)O)P(=O)(O)O`, the Activity result in data set [1] was “Non-toxic”; with Vero [3] it was “Non-toxic”; in the data set on Vero [10], “Toxic”. Moreover, in the data set with Toxoplasma gondii [2], the pEC50 is 5.70. This molecule also yielded an inhibition at 10 µM with Trypanosoma cruzi [11] of 46%. For the same molecule, the pIC50 in [5] is under 5.00; in data set [6] it was 7.41.
In [6], `CCCCCCCCCC(F)(P(=O)(O)O)P(=O)(O)O` showed a pIC50 of 7.22.
`CCCCCCCCCCNCC(O)(P(=O)(O)O)P(=O)(O)O`: the Activity entry (in [1]; in the data set on Vero [3]) was “Non-toxic” throughout. In addition, the inhibition at 10 µM was 14.9% in the data set with Toxoplasma gondii [12] and 42% in the data set on Trypanosoma cruzi [11]. Further, the pIC50 in data set [5] was under 5.00; in data set [6], 6.90.
For the molecule `O=P(O)(O)C(O)(Cc1cccnc1)P(=O)(O)O` [RISEDRONIC ACID], the pEC50 with Toxoplasma gondii [2] was 5.62.
